Results from ChEMBL document CHEMBL4251569, “Camptothecin-psammaplin A hybrids as topoisomerase I and HDAC dual-action inhibitors” (Eur J Med Chem, 2018).
Active and inactive are the calls of the source. The calls are words filed in the database; no cut-off is given here.

Assays:
[1] = Cell cycle arrest in human MM487 cells assessed as accumulation at S phase at 0.3 uM after 24 hrs by propidium iodide staining-based flow cytometric method (reference value: 25.2%); type: functional
MM473 [2] = assay: Induction of apoptosis in human MM473 cells at 4 uM after 72 hrs by propidium iodide staining-based flow cytometric method (reference value: 1.4%); type: functional
[3] = Cell cycle arrest in human MM487 cells assessed as accumulation at S phase at 0.3 uM after 72 hrs by propidium iodide staining-based flow cytometric method (reference value: 14.6%); type: functional
cells [4] = type: functional, cell-based; conditions: Homo sapiens, 72 h
[5] = Induction of apoptosis in human MM487 cells at 0.3 uM after 24 hrs by propidium iodide staining-based flow cytometric method (reference value: 0.5%); type: functional
MM473 [6] = assay: Cell cycle arrest in human MM473 cells assessed as accumulation at G2/M phase at 4 uM after 48 hrs by propidium iodide staining-based flow cytometric method (reference value: 4.3%); type: functional
DU-145 = assay: cells; type: functional, cell-based; conditions: Homo sapiens, DU-145, 72 h
[7] = target: Protein deacetylase HDAC6 (Homo sapiens, UniProt Q9UBN7); assay: Inhibition of HDAC6 (unknown origin) using RHKK(Ac)AMC as substrate after 1 to 2 hrs by fluorescence assay
HeLa = assay: cells; type: functional, cell-based; conditions: Homo sapiens, 72 h
DG-75 = assay: cells; type: functional, cell-based; conditions: Homo sapiens, DG-75, 72 h
Histone deacetylase 4 = Histone deacetylase 4 (Homo sapiens, UniProt P56524); assay: Inhibition of HDAC4 (unknown origin) using fluorogenic substrate after 1 to 2 hrs by fluorescence assay
How it was run: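 Purified HDAC4 preincubated with compound (10 concentrations from 10 µM, triplicate, final 1% DMSO) in 50 mM Tris-HCl pH 8.0, 137 mM NaCl, 2.7 mM KCl, 1 mM MgCl2, 1 mg/ml BSA. Class 2a trifluoroacetyl-lysine fluorogenic substrate added and incubated 1–2 h at 30 °C. Developer with TMP269 stops the reaction; fluorescence read at ex 360/em 460 at plateau. Activity is relative to DMSO, and IC50 comes from a sigmoidal fit.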

MM473 [8] = assay: Cell cycle arrest in human MM473 cells assessed as accumulation at S phase at 4 uM after 72 hrs by propidium iodide staining-based flow cytometric method (reference value: 15.1%); type: functional
MM473 [9] = assay: Cell cycle arrest in human MM473 cells assessed as accumulation at G0/G1 phase at 4 uM after 48 hrs by propidium iodide staining-based flow cytometric method (reference value: 71.8%); type: functional
MM473 [10] = assay: Cell cycle arrest in human MM473 cells assessed as accumulation at G2/M at 4 uM after 24 hrs by propidium iodide staining-based flow cytometric method (reference value: 15.7%); type: functional
[11] = Cell cycle arrest in human MM487 cells assessed as accumulation at G2/M phase at 0.3 uM after 72 hrs by propidium iodide staining-based flow cytometric method (reference value: 5.4%); type: functional
Histone deacetylase 1 = Histone deacetylase 1 (Homo sapiens, UniProt Q13547); assay: Inhibition of HDAC1 (unknown origin) using RHKK(Ac)AMC as substrate after 1 to 2 hrs by fluorescence assay
[12] = Cell cycle arrest in human MM487 cells assessed as accumulation at G2/M phase at 0.3 uM after 48 hrs by propidium iodide staining-based flow cytometric method (reference value: 12.5%); type: functional
[13] = Cell cycle arrest in human MM487 cells assessed as accumulation at G2/M at 0.3 uM after 24 hrs by propidium iodide staining-based flow cytometric method (reference value: 16.9%); type: functional
A2780 = assay: cells; type: functional, cell-based; conditions: Homo sapiens, A2780, 72 h
Histone deacetylase 2 = Histone deacetylase 2 (Homo sapiens, UniProt Q92769); assay: Inhibition of HDAC2 (unknown origin) using RHKK(Ac)AMC as substrate after 1 to 2 hrs by fluorescence assay
cells [14] = type: functional, cell-based; conditions: Homo sapiens, A2780/DX, 72 h
Mus musculus = assay: Toxicity in CD1 nude mouse xenografted with human MM473 cells assessed as body weight loss at 90 mg/kg, iv administered every 4 days per week for 3 weeks measured during compound dosing and on day 40 post last dose; type: organism-based; conditions: in vivo
How it was run: (§1)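 MM473 mesothelioma cells (F-10, 10% FBS, G418; mycoplasma-checked, >95% viable) injected intrapleurally, 1x10⁶ in 200 µl M199 per CD-1 nude mouse. Treatment i.v. from day 15 when tumours were growing, in 10% 1:1 ethanol–Cremophor in saline, q4dx3w; vehicle control. Tumour burden followed weekly by IVIS bioluminescence after i.p. D-luciferin (100 µL/10 g), as average radiance; body weight recorded.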

[15] = Induction of apoptosis in human MM487 cells at 0.3 uM after 48 hrs by propidium iodide staining-based flow cytometric method (reference value: 0.3%); type: functional
[16] = target: Histone deacetylase (HDAC1 and HDAC2) (Homo sapiens) (UniProt Q13547+Q92769); assay: Inhibition of HDAC1/2 in human MM473 cells assessed as increase in hyperacetylation of nuclear histone H4 at 0.2 to 0.5 uM after 24 hrs by Western blot method; type: cell-based
How it was run: (§2)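 MM473 cells treated 24 h (0.2 and 0.5 µM), lysed in NP-40 or RIPA with protease/phosphatase inhibitors; 40 µg protein run on SDS-PAGE, transferred to nitrocellulose, blocked in 5% milk/TBST, probed overnight for acetyl-H4, H4, acetyl-tubulin and α-tubulin, HRP secondaries, ECL chemiluminescence; band density normalised to α-tubulin.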

cells [17] = type: functional, cell-based; conditions: Homo sapiens, 72 h; remark: listed apart in the source
MM473 [18] = assay: Cell cycle arrest in human MM473 cells assessed as accumulation at G2/M phase at 4 uM after 72 hrs by propidium iodide staining-based flow cytometric method (reference value: 4.6%); type: functional
MM473 [19] = assay: Induction of apoptosis in human MM473 cells at 4 uM after 48 hrs by propidium iodide staining-based flow cytometric method (reference value: […]); type: functional
NCI-H460 = assay: cells; type: functional, cell-based; conditions: Homo sapiens, NCI-H460, 72 h
KM-H2 = assay: cells; conditions: Homo sapiens, KM-H2, 72 h
NB-4 = assay: cells; type: functional, cell-based; conditions: Homo sapiens, NB-4, 72 h
MM473 [20] = assay: Induction of apoptosis in human MM473 cells at 4 uM after 24 hrs by propidium iodide staining-based flow cytometric method (reference value: 2.5%); type: functional
MM473 [21] = assay: Cell cycle arrest in human MM473 cells assessed as accumulation at S phase at 4 uM after 48 hrs by propidium iodide staining-based flow cytometric method (reference value: 23.9%); type: functional
cells [22] = type: functional, cell-based; conditions: Homo sapiens, MINO, 72 h
U2932 = assay: cells; type: functional, cell-based; conditions: Homo sapiens, U2932, 72 h
[23] = Cell cycle arrest in human MM487 cells assessed as accumulation at G0/G1 phase at 0.3 uM after 72 hrs by propidium iodide staining-based flow cytometric method (reference value: 80%); type: functional
cells [24] = type: functional, cell-based; conditions: Homo sapiens, MM487, 72 h
HepG2 = assay: Antiproliferative activity against human HepG2 cells after 72 hrs by SRB assay; type: functional, cell-based; conditions: HepG2, 72 h
[25] = Cell cycle arrest in human MM487 cells assessed as accumulation at G0/G1 phase at 0.3 uM after 48 hrs by propidium iodide staining-based flow cytometric method (reference value: 73.8%); type: functional
[26] = Induction of apoptosis in human MM487 cells at 0.3 uM after 72 hrs by propidium iodide staining-based flow cytometric method (reference value: 0.6%); type: functional
MM473 [27] = assay: Cell cycle arrest in human MM473 cells assessed as accumulation at G0/G1 phase at 4 uM after 72 hrs by propidium iodide staining-based flow cytometric method (reference value: 80.2%); type: functional
[28] = Cell cycle arrest in human MM487 cells assessed as accumulation at G0/G1 phase at 0.3 uM after 24 hrs by propidium iodide staining-based flow cytometric method (reference value: 57.9%); type: functional
CAPAN-1 = assay: cells; type: functional, cell-based; conditions: Homo sapiens, CAPAN-1, 72 h
MM473 [29] = assay: Cell cycle arrest in human MM473 cells assessed as accumulation at S phase at 4 uM after 24 hrs by propidium iodide staining-based flow cytometric method (reference value: 29.8%); type: functional
HT-29 = assay: Antiproliferative activity against human HT-29 cells after 72 hrs by SRB assay; type: functional, cell-based; conditions: HT-29, 72 h
JeKo-1 = assay: cells; type: functional, cell-based; conditions: Homo sapiens, JeKo-1, 72 h
MM473 [30] = assay: cells; type: functional, cell-based; conditions: Homo sapiens, MM473, 72 h
A-431 = assay: cells; type: functional, cell-based; conditions: Homo sapiens, A-431, 72 h
[31] = target: Polyamine deacetylase HDAC10 (Homo sapiens, UniProt Q969S8); assay: Inhibition of HDAC10 (unknown origin) using RHKK(Ac)AMC as substrate after 1 to 2 hrs by fluorescence assay
MM473 [32] = assay: Cell cycle arrest in human MM473 cells assessed as accumulation at G0/G1 phase at 4 uM after 24 hrs by propidium iodide staining-based flow cytometric method (reference value: 54.5%); type: functional
[33] = Cell cycle arrest in human MM487 cells assessed as accumulation at S phase at 0.3 uM after 48 hrs by propidium iodide staining-based flow cytometric method (reference value: 13.7%); type: functional
L-428 = assay: cells; type: functional, cell-based; conditions: Homo sapiens, L-428, 72 h
[34] = target: Protein deacetylase HDAC6 (Homo sapiens) (UniProt Q9UBN7); assay: Inhibition of HDAC6 in human MM473 cells assessed as increase in hyperacetylation of cytoplasmic alpha-tubulin at 0.2 to 0.5 uM after 24 hrs by Western blot method; type: cell-based; how it was run: as §2
OCI-Ly3 = assay: cells; conditions: Homo sapiens, OCI-Ly3, 72 h
MM473 [35] = assay: Antitumor activity against human MM473 cells xenografted in CD1 nude mouse assessed as inhibition of tumor volume at 90 mg/kg, iv administered every 4 days per week for 3 weeks measured 10 days post last dose by luciferase reporter assay relative to vehicle-treated control; type: functional; how it was run: as §1

Protein deacetylase HDAC6 (Homo sapiens), sequence (Q9UBN7 whole entry): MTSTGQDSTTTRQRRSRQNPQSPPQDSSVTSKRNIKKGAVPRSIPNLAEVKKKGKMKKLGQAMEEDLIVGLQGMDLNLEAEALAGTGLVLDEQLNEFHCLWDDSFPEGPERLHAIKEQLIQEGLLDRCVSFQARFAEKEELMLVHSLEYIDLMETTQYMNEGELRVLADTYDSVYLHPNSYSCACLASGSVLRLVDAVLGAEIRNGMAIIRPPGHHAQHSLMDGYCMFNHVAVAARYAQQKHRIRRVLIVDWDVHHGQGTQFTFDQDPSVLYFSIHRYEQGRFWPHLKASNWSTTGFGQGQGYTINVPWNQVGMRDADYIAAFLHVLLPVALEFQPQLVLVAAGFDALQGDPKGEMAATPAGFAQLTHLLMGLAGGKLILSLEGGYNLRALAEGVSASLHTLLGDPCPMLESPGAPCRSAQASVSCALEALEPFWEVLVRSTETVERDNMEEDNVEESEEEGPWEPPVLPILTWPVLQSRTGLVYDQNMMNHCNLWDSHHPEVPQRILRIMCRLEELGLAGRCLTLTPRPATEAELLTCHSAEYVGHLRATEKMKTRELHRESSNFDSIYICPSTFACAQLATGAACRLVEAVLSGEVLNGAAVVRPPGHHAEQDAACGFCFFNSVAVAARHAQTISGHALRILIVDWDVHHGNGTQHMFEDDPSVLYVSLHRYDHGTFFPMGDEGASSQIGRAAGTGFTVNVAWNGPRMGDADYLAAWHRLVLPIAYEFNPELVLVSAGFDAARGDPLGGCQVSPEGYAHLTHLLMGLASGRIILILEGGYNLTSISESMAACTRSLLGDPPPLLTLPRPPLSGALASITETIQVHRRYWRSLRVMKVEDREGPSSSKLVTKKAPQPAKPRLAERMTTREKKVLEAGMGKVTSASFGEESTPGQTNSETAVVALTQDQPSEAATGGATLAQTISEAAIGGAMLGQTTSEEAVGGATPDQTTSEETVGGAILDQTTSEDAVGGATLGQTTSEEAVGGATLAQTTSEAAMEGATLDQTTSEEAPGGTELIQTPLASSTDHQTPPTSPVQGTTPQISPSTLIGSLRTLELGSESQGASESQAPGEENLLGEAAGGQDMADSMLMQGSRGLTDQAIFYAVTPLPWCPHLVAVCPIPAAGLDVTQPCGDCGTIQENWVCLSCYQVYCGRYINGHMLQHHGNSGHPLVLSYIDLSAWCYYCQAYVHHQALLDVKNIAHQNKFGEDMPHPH
Protein deacetylase HDAC6, sequence (Q9UBN7 whole entry): as above
Polyamine deacetylase HDAC10, sequence (Q969S8 whole entry): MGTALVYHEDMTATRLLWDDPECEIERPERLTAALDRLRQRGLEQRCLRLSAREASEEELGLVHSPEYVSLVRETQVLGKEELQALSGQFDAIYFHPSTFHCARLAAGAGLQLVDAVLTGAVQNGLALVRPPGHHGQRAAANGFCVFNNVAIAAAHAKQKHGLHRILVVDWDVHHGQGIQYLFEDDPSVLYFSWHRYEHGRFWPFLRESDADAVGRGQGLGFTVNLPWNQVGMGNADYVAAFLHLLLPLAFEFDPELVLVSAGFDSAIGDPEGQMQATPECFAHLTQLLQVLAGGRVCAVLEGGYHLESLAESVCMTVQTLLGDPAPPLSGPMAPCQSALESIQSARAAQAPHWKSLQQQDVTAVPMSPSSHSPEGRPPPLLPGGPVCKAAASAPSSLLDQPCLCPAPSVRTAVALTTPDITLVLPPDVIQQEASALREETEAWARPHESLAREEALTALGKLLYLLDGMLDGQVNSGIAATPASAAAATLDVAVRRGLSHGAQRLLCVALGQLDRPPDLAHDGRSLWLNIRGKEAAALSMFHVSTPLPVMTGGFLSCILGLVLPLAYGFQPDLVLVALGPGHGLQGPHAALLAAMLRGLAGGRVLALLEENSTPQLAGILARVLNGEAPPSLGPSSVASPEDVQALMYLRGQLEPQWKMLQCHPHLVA
Histone deacetylase 1, sequence (Q13547 whole entry): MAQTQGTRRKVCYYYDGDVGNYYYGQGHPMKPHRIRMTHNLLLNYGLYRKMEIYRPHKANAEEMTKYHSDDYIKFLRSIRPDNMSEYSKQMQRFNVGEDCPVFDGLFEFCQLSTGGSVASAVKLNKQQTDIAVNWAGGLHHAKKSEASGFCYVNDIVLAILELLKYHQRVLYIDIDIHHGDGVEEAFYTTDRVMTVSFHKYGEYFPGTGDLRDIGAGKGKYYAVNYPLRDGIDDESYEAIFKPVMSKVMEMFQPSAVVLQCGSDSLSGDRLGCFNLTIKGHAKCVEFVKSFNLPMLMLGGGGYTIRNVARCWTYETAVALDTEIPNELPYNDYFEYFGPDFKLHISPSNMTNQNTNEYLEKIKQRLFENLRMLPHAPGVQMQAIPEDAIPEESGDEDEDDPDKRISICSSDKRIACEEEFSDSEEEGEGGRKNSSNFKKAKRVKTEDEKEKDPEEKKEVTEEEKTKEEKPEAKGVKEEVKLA
Histone deacetylase (HDAC1 and HDAC2) (Homo sapiens), sequence (Q13547 whole entry, looked up): as the sequence (Q13547 whole entry) above
Histone deacetylase (HDAC1 and HDAC2) (Homo sapiens), sequence (Q92769 whole entry, looked up): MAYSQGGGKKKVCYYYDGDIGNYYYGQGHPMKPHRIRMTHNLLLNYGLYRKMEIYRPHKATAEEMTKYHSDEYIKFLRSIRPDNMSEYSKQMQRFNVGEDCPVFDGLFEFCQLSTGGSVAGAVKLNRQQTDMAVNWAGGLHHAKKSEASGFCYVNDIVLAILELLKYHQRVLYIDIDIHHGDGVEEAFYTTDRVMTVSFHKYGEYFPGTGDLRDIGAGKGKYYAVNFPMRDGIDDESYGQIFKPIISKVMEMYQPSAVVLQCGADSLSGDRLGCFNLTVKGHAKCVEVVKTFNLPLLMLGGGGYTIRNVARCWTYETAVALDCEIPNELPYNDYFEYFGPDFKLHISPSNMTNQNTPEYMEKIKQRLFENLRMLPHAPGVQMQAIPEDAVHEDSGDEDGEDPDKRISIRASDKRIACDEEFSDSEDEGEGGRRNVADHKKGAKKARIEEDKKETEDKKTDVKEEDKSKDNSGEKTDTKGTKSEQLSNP
Histone deacetylase 4, sequence (P56524 whole entry): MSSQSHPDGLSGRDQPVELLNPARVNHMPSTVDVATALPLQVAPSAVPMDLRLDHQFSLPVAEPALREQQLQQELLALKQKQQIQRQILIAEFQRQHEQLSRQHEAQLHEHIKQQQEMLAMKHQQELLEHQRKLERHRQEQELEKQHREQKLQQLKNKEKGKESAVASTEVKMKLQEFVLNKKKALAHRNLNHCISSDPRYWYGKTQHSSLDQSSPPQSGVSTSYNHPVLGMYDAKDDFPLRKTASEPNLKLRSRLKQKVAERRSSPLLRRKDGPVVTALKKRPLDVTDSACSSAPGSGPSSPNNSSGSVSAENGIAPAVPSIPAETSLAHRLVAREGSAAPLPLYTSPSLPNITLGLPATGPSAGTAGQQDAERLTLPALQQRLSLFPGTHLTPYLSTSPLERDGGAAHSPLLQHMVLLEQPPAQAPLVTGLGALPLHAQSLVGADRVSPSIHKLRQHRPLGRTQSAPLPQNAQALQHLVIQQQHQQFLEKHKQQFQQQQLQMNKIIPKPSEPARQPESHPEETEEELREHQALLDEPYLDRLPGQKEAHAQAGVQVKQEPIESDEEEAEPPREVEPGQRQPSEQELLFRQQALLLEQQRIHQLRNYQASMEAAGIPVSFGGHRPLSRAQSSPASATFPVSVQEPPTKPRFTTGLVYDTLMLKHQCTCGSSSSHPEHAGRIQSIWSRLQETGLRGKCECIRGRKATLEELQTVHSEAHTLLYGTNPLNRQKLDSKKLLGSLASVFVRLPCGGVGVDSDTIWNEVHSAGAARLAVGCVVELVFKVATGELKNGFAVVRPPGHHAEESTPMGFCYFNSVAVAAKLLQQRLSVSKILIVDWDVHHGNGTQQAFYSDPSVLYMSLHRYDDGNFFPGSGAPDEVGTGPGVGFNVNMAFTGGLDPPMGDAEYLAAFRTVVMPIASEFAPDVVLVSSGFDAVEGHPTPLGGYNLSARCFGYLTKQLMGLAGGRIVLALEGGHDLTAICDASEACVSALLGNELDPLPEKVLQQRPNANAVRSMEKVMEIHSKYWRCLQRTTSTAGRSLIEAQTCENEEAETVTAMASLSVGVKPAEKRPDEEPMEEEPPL
Histone deacetylase 2, sequence (Q92769 whole entry): as the sequence (Q92769 whole entry, looked up) above

CC[C@@]1(O)C(=O)OCc2c1cc1n(c2=O)Cc2c-1nc1ccccc1c2/C=N/OCCCCCC(=O)NCCSSCCNC(=O)/C(Cc1ccc(O)c(Br)c1)=N\O
Activity [1]: 77.62%
Activity (MM473 [2]): 11%
Activity [3]: 59.2%
IC50 (cells [4]): 300 nM
Activity [5]: 2.6%
Activity (MM473 [6]): 12%
IC50 (DU-145): 110 nM
IC50 [7]: 709 nM
IC50 (HeLa): 470 nM
IC50 (DG-75): 8400 nM
IC50 (Histone deacetylase 4): Not Active
Activity (MM473 [8]): 79.3%
Activity (MM473 [9]): 4.5%
Activity (MM473 [10]): 13.1%
Activity [11]: 21.2%
IC50 (Histone deacetylase 1): 150 nM
Activity [12]: 15.7%
Activity [13]: 1.8%
IC50 (A2780): 220 nM
IC50 (Histone deacetylase 2): 327 nM
IC50 (cells [14]): 830 nM
Activity (Mus musculus): Non-Toxic
Activity [15]: 13.1%
inhibition [16]: Active
IC50 (cells [17]): 4000 nM
Activity (MM473 [18]): 14.5%
Activity (MM473 [19]): 9.9%
IC50 (NCI-H460): 170 nM
IC50 (KM-H2): 280 nM
IC50 (NB-4): 47 nM
Activity (MM473 [20]): 3.8%
Activity (MM473 [21]): 83.5%
IC50 (cells [22]): 35 nM
IC50 (U2932): 110 nM
Activity [23]: 19.6%
IC50 (cells [24]): 130 nM
IC50 (HepG2): 760 nM
Activity [25]: 16.5%
Activity [26]: 25.4%
Activity (MM473 [27]): 6.2%
Activity [28]: 20.6%
IC50 (CAPAN-1): 50 nM
Activity (MM473 [29]): 58.97%
IC50 (HT-29): 660 nM
IC50 (JeKo-1): 60 nM
IC50 (MM473 [30]): 1900 nM
IC50 (A-431): 180 nM
IC50 [31]: 7.55 nM
Activity (MM473 [32]): 28%
Activity [33]: 67.8%
IC50 (L-428): 600 nM
inhibition [34]: inactive
IC50 (OCI-Ly3): 100 nM
inhibition in vivo at 90 mg/kg (MM473 [35]): 78%
